HDAC3 inhib = human HDAC3 inhibition. O15379. recombinant HDAC3, fluorogenic peptide/trypsin coupled, fluorescence. inhibition, % at 8.3 µM. 320,000 compounds, 0.15% hits. AID 2718; in the data active = inhibition above about 26%, passing the limit was not always enough; inconclusive = no clear call, values can overlap the other calls
AHR act = activators of human aryl hydrocarbon receptor; activation, % at 5 µM; 320,000 compounds, 2.5% hits; AHR-responsive luciferase reporter cells, luminescence; AID 2796; P35869; in the data active = activation above about 47%
CTSL1 counter-1 = cathepsin L1 inhibition, PFM18AAP counter-screen. recombinant F. hepatica cathepsin L1, Z-Leu-Arg-MCA fluorescence. inhibition, % at 5.96 µM. 300,000 compounds, 0.49% hits. AID 1906;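 active = inhibition above the mean of all tested compounds plus 3 SD, set per screening campaign, cut at about 17% in these data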
SENP1 inh = SENP1 (human) catalytic domain inhibition; 360,000 compounds, 0.21% hits; inhibition, % at 10 µM; recombinant SENP1 catalytic domain, CyPet-SUMO1-YPet FRET cleavage;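 active = inhibition at least 30% at 10 µM, raw YFP signal under a set limit, fluorescence ratio 0.5 to 1.5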
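material = recombinant human SENP1 catalytic domain, His6-tagged | quantity = 20 pM enzyme | reagent = 25 nM SUMO1 FRET substrate | compound dosing = 10 µM single point, 0.5% DMSO | timing = 50 min enzyme reaction, room temperature, light-protected | detection = FRET, CFP and YFP emission | control set = no-enzyme low, enzyme-DMSO high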
PfM18AAP inh-1 = PfM18AAP enzyme inhibition | recombinant PfM18AAP, H-Glu-NHMec fluorogenic cleavage | inhibition, % at 7.35 µM | 290,000 compounds, 1.2% hits;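 active = inhibition above the campaign mean inhibition over all tested compounds plus 3 SD, cut at about 28% in these data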
GAA850 FXN act = activators of GAA850 frataxin (FXN) promoter | HEK293 lucGAA850 FXN promoter luciferase reporter, 24 h; percent of 10 µM SAHA response | activation, % at 6 µM | 360,000 compounds, 0.56% hits | AID 540364;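 active = activation above the average of all compounds screened plus 3 SD, cutoff fixed separately per campaign, cut at about 7.5% in these data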
PfM18AAP inh-2 = confirmation of Plasmodium falciparum M18 aspartyl aminopeptidase inhibitors; shares compounds with PfM18AAP inh-1; recombinant PfM18AAP, H-Glu-NHMec fluorogenic cleavage; inhibition, % at 7.35 µM; 2,400 compounds, 28% hits;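 active = mean inhibition over replicate wells above the hit cutoff set for the earlier primary screen, cut at about 29% in these data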
CTSL1 counter-2 = counter-screen for PFM18AAP inhibitors: confirmation of human cathepsin L inhibitors. shares compounds with PfM18AAP inh-1. 2,400 tested, under 10 active. inhibition, % at 5.96 µM. purified cathepsin L1, Z-Leu-Arg-MCA fluorescence;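 active = average inhibition across replicates above the hit cutoff set in the earlier primary screen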
Target sequence (P07711 whole entry, looked up): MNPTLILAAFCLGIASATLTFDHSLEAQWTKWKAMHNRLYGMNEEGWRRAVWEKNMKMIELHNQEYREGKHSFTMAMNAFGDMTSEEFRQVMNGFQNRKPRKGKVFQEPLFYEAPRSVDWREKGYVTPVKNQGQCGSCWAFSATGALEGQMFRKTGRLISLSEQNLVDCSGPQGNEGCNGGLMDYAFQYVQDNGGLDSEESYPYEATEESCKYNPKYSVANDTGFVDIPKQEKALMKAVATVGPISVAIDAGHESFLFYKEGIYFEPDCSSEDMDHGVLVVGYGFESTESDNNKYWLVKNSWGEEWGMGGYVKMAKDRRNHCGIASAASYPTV
Large screens that a line does not name were inactive (follow-up assays come after a bar, where shown). Shown are actives, neighbours in structure and some others; about 4.2% of the full set was active somewhere.

CCn1ccnc1CN(C)C(=O)C1CCC(=O)N(Cc2cccc(C(F)(F)F)c2)C1 (centres undefined)	none
O=C(CSc1ncn[nH]1)CSc1ncn[nH]1	HDAC3 inhib 37, PfM18AAP inh-1 48 | PfM18AAP inh-2 inactive | CTSL1 counter-2 inactive
Cn1cc([C@]2(O)C(=O)Nc3c(F)cccc32)c2ccccc21	none (no result: HDAC3 inhib, AHR act, CTSL1 counter-1, PfM18AAP inh-1, GAA850 FXN act)
COC(=O)[C@]12CCCCC=C1N(Cc1cccc3ccccc13)C(=O)[C@H](CC(=O)N1CCN(C(=O)C3CC3)CC1)C2	none (no result: HDAC3 inhib, AHR act, CTSL1 counter-1, PfM18AAP inh-1, GAA850 FXN act)
CCc1c(C)sc(NC(=O)/C=C/C(=O)O)c1C(N)=O	PfM18AAP inh-1 33.6 | PfM18AAP inh-2 inactive | CTSL1 counter-2 inactive
NC(=S)NNC(=O)c1ccccc1Cl	none
CCN(CCCNC(=O)CN1C(=O)COc2ccccc21)c1cccc(C)c1	PfM18AAP inh-1 49 | PfM18AAP inh-2 inactive | CTSL1 counter-2 inactive
CCc1ccccc1NC(=O)Nn1cnnc1	PfM18AAP inh-1 56 | PfM18AAP inh-2 38 | CTSL1 counter-2 inactive
CC1(C)Cc2c(c(N3CCOCC3)nc3sc(C(=O)N4CCCCC4)c(N)c23)CO1	PfM18AAP inh-1 33.5 (no result: HDAC3 inhib) | PfM18AAP inh-2 inactive | CTSL1 counter-2 inactive
COc1ccc(Br)cc1CNc1ccc(O)cc1	PfM18AAP inh-1 42 | PfM18AAP inh-2 inactive | CTSL1 counter-2 inactive
N#Cc1c(-c2ccc(F)cc2)cc(-c2ccccc2)nc1SCC(=O)NCC(=O)O	PfM18AAP inh-1 51 | PfM18AAP inh-2 inactive | CTSL1 counter-2 inactive
CC1=C(C(=O)OCc2ccccc2)C(c2cccc3ccccc23)NC(=O)N1CCCC(=O)O (centres undefined)	none (no result: PfM18AAP inh-1)
Cc1cc(NO)nc(-c2ccc(Br)cc2)n1	PfM18AAP inh-1 55.9 | PfM18AAP inh-2 31.6 | CTSL1 counter-2 inactive
CN(C)/C=C/c1oc2ccc(O)cc2c1[N+](=O)[O-]	HDAC3 inhib inconclusive, PfM18AAP inh-1 36 | PfM18AAP inh-2 inactive | CTSL1 counter-2 inactive
CCn1c(=O)n(CC)c2cc(N3CCCC3)c(NC(=O)c3ccc(F)cc3)cc21	PfM18AAP inh-1 34.9 | PfM18AAP inh-2 inactive | CTSL1 counter-2 inactive
O=c1cc(-c2ccc(O)cc2)oc2cc(O)c(C3OC(CO)C(O)C(O)C3O)c(O)c12 (centres undefined)	PfM18AAP inh-1 44 | PfM18AAP inh-2 inactive | CTSL1 counter-2 inactive
COc1ccc(NC(=O)c2sc3nc(N4CCOCC4)c4c(c3c2N)CC(C)(C)OC4)cc1	PfM18AAP inh-1 35.8 | PfM18AAP inh-2 inactive | CTSL1 counter-2 inactive
O=C(CSc1nnnn1Cc1ccccc1)Nc1ccc2c(c1)OCCO2	none
COc1ccc(-c2nc3ccccc3c(=O)n2NC(=S)N(C)C)cc1	PfM18AAP inh-1 35.6 (no result: HDAC3 inhib) | PfM18AAP inh-2 32.7 | CTSL1 counter-2 inactive
O=C(CNC(=O)c1ccccc1)NCCc1ccc(O)c(O)c1	PfM18AAP inh-1 84 | PfM18AAP inh-2 73 | CTSL1 counter-2 inactive
O=c1c2cn[nH]c2nc(SCc2ccc3c(c2)OCCO3)n1-c1ccccc1	none
CCOC(=O)c1c(CN2CCCCC2)n(C)c2cc(Br)c(O)c(CN(C)C)c12	none
Fc1ccc(C2CC(c3ccco3)n3ncnc3N2)cc1 (centres undefined)	none
COc1ccc(C(C(=O)c2ccccc2)c2ccccc2)cc1 (centres undefined)	none (no result: HDAC3 inhib, AHR act, CTSL1 counter-1, PfM18AAP inh-1, GAA850 FXN act)
COCC(=O)NCCNc1nc2ccc(C)cc2cc1C	none
O=C(CN1CCN(c2ccccn2)CC1)Nc1ccc(F)cc1F	none
C/C(=N\NC(=O)c1cc2ccccc2cc1O)c1ccc(C)o1	none
N#Cc1cc2sc3nc4ccccc4n3c2cc1C#N	none (no result: HDAC3 inhib, AHR act, CTSL1 counter-1, SENP1 inh, GAA850 FXN act)
Cc1ccccc1-c1cn(-c2ccccc2)c(=S)[nH]1	none
CCN(CC(=O)NCC(=O)Nc1ccc(Br)cc1C)Cc1ccccc1	none (no result: PfM18AAP inh-1)

Screens (PubChem)
